Measured values taken from ChEMBL document CHEMBL1130140, “O6-(alkyl/aralkyl)guanosine and 2'-deoxyguanosine derivatives: synthesis and ability to enhance chloroethylnitrosourea antitumor action” (1997).

Tests used:
M4Beu cell line [1] = assay: In vitro cytotoxicity against M4Beu cells when co-administered with 50 uM cystemustine.; type: functional; details: Homo sapiens, read-out: ED50 (the source's name)
How it was run: (§1)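 M4Beu cells were plated at 200 cells/dish and left to adhere 20 h. They were given compound at 0-400 µM (100 mM DMSO stock) for 4 h at 37 °C, then 50 µM cystemustine for 2 h at 37 °C, then grown 14 days. Methanol-fixed, crystal-violet-stained colonies (>50 cells) were counted. ED50 was read graphically from the concentration plot of survival decrease relative to cystemustine alone. Each dose ran ≥3 times in triplicate.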

M4Beu cell line [2] = assay: In vitro cytotoxicity in M4Beu cells after 4 hr exposure to 300 uM.; type: functional, Homo sapiens
How it was run: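 Colony-forming assay: M4Beu cells plated at 200 cells/dish, allowed to adhere 20 h, then exposed 4 h at 37 °C to compound at 300 µM (from 100 mM DMSO stock) with no cystemustine step. Medium then replaced, cells grown 14 days, fixed in methanol, stained with crystal violet. Colonies >50 cells counted; survival as percent of untreated control; at least three experiments in triplicate.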

M4Beu cell line [3] = assay: Effective dose of compound associated with cystemustine (50 uM), required to reduce by 50% cell survival rate (M4Beu cells); type: functional; details: Homo sapiens, read-out: ED50 (the source's name); how it was run: as §1

Row | Compound | EC50 (M4Beu cell line [1]) [µM] | Cell survival (M4Beu cell line [2]) [%] | EC50 (M4Beu cell line [3]) [µM]
1 | CC(=O)Nc1nc(OCc2ccc(Br)cc2)c2ncn([C@H]3C[C@H](O)[C@@H](CO)O3)c2n1 | 211 | – | –
2 | CC(=O)Nc1nc(OC(c2ccccc2)c2ccccc2)c2ncn(C3O[C@H](CO)[C@@H](O)[C@H]3O)c2n1 (stereo not given in full) | 400 | – | –
3 | Nc1nc(OCc2ccc(I)cc2)c2ncn(C3O[C@H](CO)[C@@H](O)[C@H]3O)c2n1 (stereo not given in full) | 122 | 100 | –
4 | CC(=O)Nc1nc(OCc2ccc(Br)cc2)c2ncn(C3CC(OC(C)=O)C(COC(C)=O)O3)c2n1 (stereo not given) | 216 | – | –
5 | CC(=O)Nc1nc(OCc2ccc(Br)cc2)c2ncn(C3OC(COC(C)=O)C(OC(C)=O)C3OC(C)=O)c2n1 (stereo not given) | – | – | 400
6 | CC(=O)Nc1nc(OCc2ccc(I)cc2)c2ncn(C3CC(OC(C)=O)C(COC(C)=O)O3)c2n1 (stereo not given) | 200 | – | –
7 | CC(=O)Nc1nc(OCc2ccc(I)cc2)c2ncn(C3CC(O)C(CO)O3)c2n1 (stereo not given) | 269 | – | –
8 | Nc1nc(OCc2ccccc2)c2nc[nH]c2n1 [6-O-BENZYLGUANINE] | 2 | 110 | –
